FN deposition inh: inhibitors of fibronectin matrix deposition, primary screen, AH1F cells, Alexa488-fibronectin fluorescence, plate reader | AH1F fibroblasts, overnight | inhibition, % at 12.6 µM | 0.086% of 350,000 active | AID 743247, 2014;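 active = mean inhibition across replicates of 30% or more, regardless of how many single replicates reach that level; inconclusive = mean under 30% yet at least half of replicates reach 30%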;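 note: positive control wells lacked labelled fibronectin entirely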
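test system = AH1F fibroblasts assembling fluorescent fibronectin matrix | quantity = 10000 AH1F cells per well | buffer or medium = DMEM plus 2% serum, read in PBS | doses = single dose, pinned | incubation = 1 h cell attachment, overnight exposure to compound and label | detection = fluorescence at 485 nm excitation, 525 nm emission | read-out basis = inhibition from reduced deposited-fibronectin fluorescence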
PGC1a acetyl inh: inhibitors of PGC1a acetylation signal, primary screen, cell-based, U2OS, AlphaScreen, inhibitor mode. 0.17% of 350,000 active. AlphaScreen anti-acetyl-lysine; with virally co-expressed GCN5 acetyltransferase. inhibition, % at 15.6 µM;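 active = every replicate shows inhibition of at least 40%; inconclusive = mean inhibition at least 40% but some replicate below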;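 note: 0% = neutral control wells and 100% = positive control wells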
ERAP1 inh: human ERAP1 aminopeptidase inhibitors, primary screen, biochemical, single point, plate reader. Endoplasmic reticulum aminopeptidase 1 (Homo sapiens), Q9NZ08. recombinant ERAP1, Leu-AMC fluorescence, 60 min. inhibition, % at 10.7 µM. 0.15% of 340,000 active. AID 652197, 2013;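 active = mean replicate inhibition of at least 30%, or all replicates individually reaching that 30% level; inactive = mean below 30% and not every replicate reaching it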;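 note: 0% = neutral control wells and 100% = L-leucinethiol positive control wells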
FGF22 binding-1: binders of human FGF22 protein, primary screen, FGF22 synaptogenesis inhibitor project, biophysical, thermal shift, single point. recombinant FGF22 thermal shift, SYPRO orange fluorescence; percent of sucrose octasulfate shift, DMSO zero. 1.5% of 340,000 active. activity (Tm shift, normalised), % at 9.99 µM;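 active = mean Tm shift, scaled 0 neutral to 100 positive control, at about 1.3% or above, every replicate too, limit read from the data; inconclusive = no clear call, values can overlap the other calls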
Target sequence (Q9HCT0 whole entry, looked up): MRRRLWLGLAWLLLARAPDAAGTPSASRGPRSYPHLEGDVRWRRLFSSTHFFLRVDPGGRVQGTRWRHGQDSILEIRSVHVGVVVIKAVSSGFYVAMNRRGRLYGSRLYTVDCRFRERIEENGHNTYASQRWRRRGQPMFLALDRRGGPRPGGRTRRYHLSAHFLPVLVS
SIRT5 inh: SIRT5 desuccinylase inhibitors, primary screen, biochemical, fluorescence imaging, single point, set 5 | NAD-dependent protein deacylase sirtuin-5, mitochondrial (Homo sapiens), Q9NXA8 | Purified SirT5, succinyl-peptide AMC, trypsin-coupled fluorescence | inhibition, % at 15 µM | 1.1% of 330,000 active; in the data active = inhibition above about 15%; inconclusive = no clear call, values can overlap the other calls
Target sequence (Q9NXA8 whole entry, looked up): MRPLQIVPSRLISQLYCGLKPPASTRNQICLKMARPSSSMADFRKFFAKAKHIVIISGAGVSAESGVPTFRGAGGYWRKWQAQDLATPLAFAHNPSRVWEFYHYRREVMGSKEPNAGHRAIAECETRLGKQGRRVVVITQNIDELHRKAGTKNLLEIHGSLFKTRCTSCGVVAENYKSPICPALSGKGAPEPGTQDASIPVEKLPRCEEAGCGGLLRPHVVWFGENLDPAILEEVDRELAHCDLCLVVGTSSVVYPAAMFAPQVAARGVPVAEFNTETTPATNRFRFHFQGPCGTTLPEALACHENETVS
FGF22 binding-2: binders of human FGF22 protein, dose response, FGF22 synaptogenesis inhibitor project, biophysical, thermal shift, cherry-pick retest. shares compounds with FGF22 binding-1. recombinant FGF22 thermal shift, SYPRO orange fluorescence. thermal shift activity, °C (ΔTm) at 38 µM. 2% of 1,000 active. AID 720646, 2013;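 active = fitted rise in melting shift crosses a set limit at or below the top valid dose tested; inconclusive = flat fit at mid-level activity, or a poor quality fit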
FGF22 TSA DP: binders of human FGF22 protein, dose response, FGF22 synaptogenesis inhibitor project, biophysical, thermal shift, dry powder; Tm shift (activity), % at 38 µM; Thermal shift assay, SYPRO orange, melting temperature shift; 50 tested, under 10 active; AID 743017, 2013; shares compounds with FGF22 binding-1;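 active = compounds whose fitted dose curve of melting temperature shift rises past a set threshold within the tested doses; inconclusive = flat curve at moderate activity, or poor curve fit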
SYPRO no-protein: compound-only thermal shift signal without protein, dose response, artefact control for FGF22 binder project, biochemical, cherry-picked samples, RT-PCR instrument; shares compounds with FGF22 binding-1; compound-only SYPRO orange thermal shift counter-screen, no protein; AC50, µM (titrated, usually from 38 µM); 2% of 1,000 active;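 active = rising signal whose fitted curve reaches the 0.54 level within the top valid dose, showing a melting point, actives reach about 13 µM in these data; inactive = the rest, including activity in the opposite direction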; note: value is where the raw curve crosses a fixed level and not half-maximal
* marks the source's active call; other numbers are inactive results; i = inactive; u = inconclusive; x = no result given; ! = not confirmed by another sample; [ ] = another dose, or the depositor's remark. In the library only some 2.2% were active in any assay of this set; here they are far more common.

SMILES	FN deposition inh	PGC1a acetyl inh	ERAP1 inh	FGF22 binding-1	SIRT5 inh	FGF22 binding-2	SYPRO no-protein	others
O=C(c1ccc2c(c1)OCO2)N1CC(=O)N2[C@@H](CO)[C@H](c3ccc(C#CCC4CCCC4)cc3)[C@@H]2C1	x	-7	1	1.8*	13	-0.027	i
O=C(O)c1[nH]c2ccc(Br)cc2c1CCN1C(=O)c2cccc([N+](=O)[O-])c2C1=O	-10	0	x	3.0*	3	x	i
CCCNC(=O)Nc1ccc2c(c1)C(=O)N(C)C[C@@H](OC)[C@H](C)CN(CCC(F)(F)F)[C@@H](C)CO2	-13	12	x	x	x	x	x
CC=Cc1ccc2n(c1=O)C[C@@H]1[C@@H](CO)[C@H](C(=O)NCC(F)(F)F)N(CC3CC3)[C@H]21 (mixture of isomers)	x	x	-1	0	1	x	x
O=C(C1CCOCC1)N1C[C@@H]2[C@H](c3ccccc31)[C@@H](CO)N2Cc1ccccc1	x	-2	x	1.5*	-1	-0.021[42 µM]	i
CCCC(=O)Nc1ccc2c(c1)OC[C@@H](C)N(Cc1ccccn1)C[C@@H](C)[C@@H](OC)CN(C)C2=O	-19	2	6	0	-5	x	x
O=C(CC(=O)c1ccccc1)Nc1cccc([N+](=O)[O-])c1	8	x	-1	1.8*	-8	0.11	i
CNC[C@H]1Oc2ccc(NC(=O)Nc3ccc(OC)cc3)cc2C(=O)N([C@H](C)CO)C[C@@H]1C	x	2	-5	1.4*	4	0.098[42 µM]	i
O=C(O)c1cccc(NS(=O)(=O)c2ccc(Cl)c(C(=O)Nc3cccc([N+](=O)[O-])c3)c2)c1	-6	4	x	1.8*	-1	-0.072	i
CCN(CC(=O)NCc1ccc(Cl)cc1)C(=O)CSc1cc(C)ccc1C	1	4	1	0	-1	x	x
C=CCC1c2cccc(C(=O)O)c2C(=O)N1c1cccc(OC)c1 (stereo not given)	-14	x	-9	18*	-1	0.13	i
COc1cccc(CN2[C@H](CO)[C@H](c3ccccc3)C23CN(C(=O)C2CCCC2)C3)c1	10	-6	3	x	2	x	x
O=C(Nc1nccs1)c1cnccn1	13	-3	x	x	x	x	x
COc1ccc(S(=O)(=O)N/N=c2\oc3c(OC)cccc3cc2S(=O)(=O)c2ccc(C)cc2)cc1OC	17	x	-1	1.7*	-1	-0.042	i
O=C(Cn1[nH]c(=O)c2ccccc2c1=O)Nc1cccnc1	6	3	4	2.2*	-4	0.082	i
CCOCCCNC(=O)/C(C#N)=C/c1cc(OC)c(O)c([N+](=O)[O-])c1	-5	-2	14	1	4	x	x
Cc1ccc(S(=O)(=O)N2C[C@@H](O)COC[C@@H]3O[C@@H](CC(=O)NCc4ccc(Cl)c(Cl)c4)CC[C@H]32)cc1	-5	2	0	1.4*	2	0.1[42 µM]	i	FGF22 TSA DP=0
NS(=O)(=O)c1ccc2c(c1)C(=NO)c1cc(S(N)(=O)=O)ccc1-2	-3	x	2	28*	0	0.049	i
O=C(COC(=O)CSc1ccc([N+](=O)[O-])cc1)NCCC1=CCCCC1	-1	-1	4	5.5*	11	0.16	i
O=C1COc2ccc(S(=O)(=O)N3CCCC3)cc2N1	10	x	-4	1.5*	-6	0.026	i
O=S(=O)(c1ccc(F)cc1)N1[C@@H]2CNC[C@H]1C2c1ccc(-c2cccc(F)c2)cc1 (stereo not given in full)	-7	-1	-1	x	-1	x	x
O=C(NCCN1C(=O)S/C(=C\c2cccnc2)C1=O)C1CC(=O)N(Cc2ccco2)C1 (stereo not given)	3	-12	1	42	-1	x	x
O=C(N[C@H]1CC[C@@H](CCn2cc(C3(O)CCCC3)nn2)O[C@H]1CO)C1CCOCC1	-8	-14	-2	0	2	x	x
C/C(CC(=O)Nc1cccc(Cl)c1Cl)=N\NC(=O)C(=O)NC1CCCCC1	-5	0	-3	28*	-5	0.051	i
Oc1c(Br)cc(Br)cc1C=Nc1ccc2[nH]ncc2c1	4	-1	-7	0	-1	x	x
SMILES	FN deposition inh	PGC1a acetyl inh	ERAP1 inh	FGF22 binding-1	SIRT5 inh	FGF22 binding-2	SYPRO no-protein	others
COc1cccc(S(=O)(=O)N2C[C@@H](O)COC[C@@H]3O[C@@H](CC(=O)Nc4ccccc4)CC[C@H]32)c1	-4	-1	-2	1.3*	-1	-0.24[42 µM]	i
C[C@@H]1CN([C@@H](C)CO)C(=O)CCCn2nncc2CO[C@@H]1CN(C)C(=O)C1CCCCC1	8	-1	-4	0	-4	x	x
CCCN(C)C[C@@H]1Oc2ncc(-c3cccc(C(=O)N(C)C)c3)cc2C(=O)N([C@@H](C)CO)C[C@@H]1C	4	-5	2	0	-9	x	x
C[C@H](CO)N1C[C@H](C)[C@H](CN(C)C(=O)c2cc(-c3ccccc3)on2)OCc2cnnn2CCCC1=O	-4	5	-6	30*!	18*!	0.091	i
C[C@H](CO)N1C[C@H](C)[C@H](CN(C)CC2CCCCC2)Oc2ccc(NS(=O)(=O)c3ccc(F)cc3)cc2CC1=O	-11	1	-1	0	10	x	x
C[C@@H]1CN([C@H](C)CO)C(=O)Cc2cc(NC(=O)Cc3ccccc3)ccc2O[C@H]1CN(C)C(=O)Nc1ccccc1	x	5	-3	0	-2	x	x
CCOC(=O)C1=C(C)Nc2nc3ccccc3n2C1c1ccncc1 (stereo not given)	14*	31	x	x	x	x	x
CC(C)C#Cc1cnc2c(c1)C(=O)N([C@@H](C)CO)C[C@@H](C)[C@@H](CN(C)C(=O)c1cnccn1)O2	-6	-6	-7	1.6*	0	-0.002[42 µM]	i
COc1ccc(-c2nc(-c3ccc(O)cc3O)cs2)cc1OC	5	x	-3	2.5*	2	0.11	i	FGF22 TSA DP=0

Bioassay records as filed in PubChem.
